# Measured values pooled from the literature.
# Compare with care: the assays were run in different laboratories.
# Target: Serine/threonine-protein kinase Chk1 (CHEK1, Homo sapiens, UniProt O14757)
# Residues used in one study (O14757 1-476): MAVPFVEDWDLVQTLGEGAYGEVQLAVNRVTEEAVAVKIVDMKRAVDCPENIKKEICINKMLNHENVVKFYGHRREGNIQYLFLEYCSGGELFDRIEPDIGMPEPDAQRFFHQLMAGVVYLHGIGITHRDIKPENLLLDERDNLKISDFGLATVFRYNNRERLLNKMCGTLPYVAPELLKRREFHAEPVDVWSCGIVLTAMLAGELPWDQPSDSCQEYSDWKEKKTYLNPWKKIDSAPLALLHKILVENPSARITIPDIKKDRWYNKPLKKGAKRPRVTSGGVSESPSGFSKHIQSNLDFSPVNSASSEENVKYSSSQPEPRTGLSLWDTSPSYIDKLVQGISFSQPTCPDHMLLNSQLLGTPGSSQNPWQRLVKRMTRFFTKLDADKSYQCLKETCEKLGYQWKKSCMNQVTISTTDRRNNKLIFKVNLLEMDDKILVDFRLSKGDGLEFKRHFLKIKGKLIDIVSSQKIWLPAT
SMILES,effect on,action,technique,concentration,quantity,result
Cn1cc(-c2cccc(N3CCc4c(sc5c4CC(C)(C)C5)C3=O)c2CO)cc(Nc2ccncn2)c1=O,enzyme activity,inhibitor,,1 µM,inhibition,1%
C#Cc1n[nH]c2c(-c3cn([C@@H](C)c4ccccn4)c(=O)[nH]c3=O)cc(F)cc12,enzyme activity,inhibitor,,0.1 µM,inhibition,-3.2%
COc1ncccc1-c1cnn2ccc(N3CCN(C(=O)OC(C)C)CC3)nc12,binding,,competition with immobilised ligand,1 µM,remaining binding,100%
Nc1ncc(-c2nc(N3CCOCC3)nc(N3CCOCC3)n2)c(C(F)F)n1,binding,,competition with immobilised ligand,10 µM,remaining binding,67%
O=c1[nH]c2ccccc2n1C1CCN(Cc2ccc(-c3[nH]c4cc5ncnc5cc4nc3-c3ccccc3)cc2)CC1,cell-free assay,,,0.5 µM,remaining signal,107%
Cn1cc(-c2cc(F)cc(N3CCn4c(cc5c4CCCC5)C3=O)c2CO)cc(Nc2ccc(N3CCN(C4COC4)CC3)cn2)c1=O,enzyme activity,inhibitor,,0.1 µM,inhibition,2%
C#Cc1n[nH]c2c(-c3cn([C@@H](C)c4ccccc4)c(=O)[nH]c3=O)cc(F)cc12,enzyme activity,inhibitor,,0.1 µM,inhibition,-1.2%
Cc1nn(C)cc1-c1nc2c(N3CCN(Cc4ccc(Cl)cc4)CC3)c(Cl)cnc2[nH]1,binding,,competition with immobilised ligand,1 µM,remaining binding,100%
COc1cc(Nc2ncc(F)c(Nc3ccc4c(n3)NC(=O)C(C)(C)O4)n2)cc(OC)c1OC,binding,,competition with immobilised ligand,10 µM,inhibition,62%
CC(C)(C)c1cc(C=C(C#N)C#N)cc(Br)c1O,enzyme activity,inhibitor,,0.5 µM,remaining activity,100%
Cn1cncc1[C@@](O)(COc1ccc(C#N)cc1-c1ccc(OC(F)(F)F)cc1)c1ccc(C#N)cc1,cell-free assay,,competition with immobilised ligand,1 µM,remaining binding,100%
